A word on the MIC: it is the lowest concentration that inhibits growth of the organism. By inhibition is commonly meant the relative decrease from the control value, in per cent. A high value points to a strong effect. As usually defined, the MFC is the lowest tested concentration that kills the fungus rather than only halting it. The low end stands for greater fungicidal potency, the high end for weaker fungicidal potency.

We go through eight compounds from ChEMBL document CHEMBL1165856, “Naftifine-analogues as anti-Trypanosoma cruzi agents” (Eur J Med Chem, 2010).

The test system of data set [1] is Aspergillus flavus. The data set can be described thus: Antifungal activity against Aspergillus flavus ATCC 9170 after 48 hrs. In kind it is functional. The settings on record: ATCC 9170, 48 h. In a few lines: (§1)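 Aspergillus spp. were tested by CLSI M38-A broth microdilution in RPMI 1640 with MOPS at pH 7.0. Spore inoculum is 10³ CFU/mL, with two-fold compound dilutions and final DMSO ≤1%. Incubated at 35 °C in a moist, dark chamber. MIC is read visually as total growth inhibition, at a time set by growth of the control fungus.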

Data set [2] relates to Candida tropicalis. The data set can be described thus: Antifungal activity against Candida tropicalis C 131 2000 after 48 hrs. In kind it is functional. A digest of the protocol:
(§2)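 CLSI M27-A2 broth microdilution in RPMI 1640 buffered to pH 7.0 with MOPS. Inoculum is 10³ CFU/mL from Sabouraud-grown yeasts. Compound is two-fold serially diluted, final DMSO ≤1%. Incubated at 35 °C in a moist, dark chamber and read visually at 48 h. MIC is the lowest concentration giving total growth inhibition.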

In data set [3] the test system is Aspergillus fumigatus. The data set can be described thus: Antifungal activity against Aspergillus fumigatus ATCC 26934 after 48 hrs. In kind it is functional. The settings on record: ATCC 26934, 48 h. A digest of the protocol:
as §1

Data set [4] deals with Candida albicans. The data set can be described thus: Antifungal activity against Candida albicans ATCC 10231 after 48 hrs. In kind it is functional. As to conditions: ATCC 10231, 48 h. In a few lines:
as §2

Data set [5] deals with Trichophyton mentagrophytes. The data set can be described thus: Antifungal activity against Trichophyton mentagrophytes ATCC 9972 after 48 hrs. In kind it is functional. The settings on record: ATCC 9972, 48 h. A digest of the protocol: (§3)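 Dermatophytes were tested by CLSI M38-A microdilution in MOPS-buffered RPMI 1640 at pH 7.0. Inoculum is 10³ CFU/mL, with two-fold serial compound dilutions and final DMSO ≤1%. Trays are kept at 28–30 °C in a moist, dark chamber. MIC is the lowest concentration with total growth inhibition, read visually when control growth allows.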

Data set [6] has as its system Trichophyton rubrum. The data set can be described thus: Antifungal activity against Trichophyton rubrum C 113 after 48 hrs. In kind it is functional. As to conditions: C 113, 48 h. In a few lines:
as §3

Data set [7] deals with Aspergillus niger. The data set can be described thus: Antifungal activity against Aspergillus niger ATCC 9029 after 48 hrs. As to conditions: ATCC 9029, 48 h. In kind it is functional. A digest of the protocol: as §1
The test system of data set [8] is Trypanosoma cruzi. The data set can be described thus: Antitrypanosomal activity against Trypanosoma cruzi Tulahuen 2 at 25 uM. In kind it is functional. In a few lines:
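Tulahuen 2 epimastigotes (8 × 10⁶ cells/mL, 28 °C, BHI-tryptose with 5% FBS) were exposed to a single drug concentration, with final DMSO ≤0.4% and a vehicle control. Percent growth inhibition = {1 − [(Ap − A0p)/(Ac − A0c)]} × 100, using A600 of drug and control cultures at day 0 and day 5.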

For data set [9], the system named is Nannizzia gypsea. The data set can be described thus: Antifungal activity against Microsporum gypseum C 115 after 48 hrs. In kind it is functional. The settings on record: C 115, 48 h. In a few lines:
as §3

Data set [10] deals with Saccharomyces cerevisiae. The data set can be described thus: Antifungal activity against Saccharomyces cerevisiae ATCC 9763 after 48 hrs. The settings on record: ATCC 9763, 48 h. In kind it is functional. A digest of the protocol: as §2
The subject of data set [11] is Cryptococcus neoformans. The data set can be described thus: Antifungal activity against Cryptococcus neoformans ATCC 32264 after 48 hrs. In kind it is functional. In a few lines: as §2
A short description of data set [12]: Selectivity index, ratio of ID50 for mouse J774 cells to ID50 for Trypanosoma cruzi Tulahuen 2. In kind it is toxicity, cell-based. As to conditions: J774 cells versus Trypanosoma cruzi Tulahuen 2. In a few lines: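 Selectivity index is the ID50 in J-774 macrophages (48 h MTT) divided by the ID50 against Tulahuen 2 epimastigotes (day-5 A600 growth).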
Data set [13] has as its system Trypanosoma cruzi. The data set can be described thus: Antitrypanosomal activity against Trypanosoma cruzi Tulahuen 2. The settings on record: read-out: ID50 (the source's name). In kind it is functional. In a few lines: (§4)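 Epimastigotes were grown at 28 °C in BHI-tryptose with 5% FBS. Stationary-phase parasites are inoculated at 8 × 10⁶ cells/mL into medium containing increasing drug concentrations from DMSO stock (final DMSO ≤0.4%; vehicle control). Growth is followed by A600. ID50 is the concentration that halves the day-5 absorbance ratio relative to control.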

Data set [14] is described as follows: Cytotoxicity against mouse J774 cells after 48 hrs by MTT assay. In kind it is cell-based. The settings on record: read-out: ID50. A digest of the protocol:
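J-774 macrophages were seeded at 1 × 10⁵ cells/well in RPMI 1640 with 20% heat-inactivated FCS and left to attach for 48 h at 37 °C in 5% CO₂. Cells were then exposed to compounds for 48 h. MTT was added at 0.4 mg/mL final, formazan was dissolved in DMSO, and A595 was read. ID50 is the concentration cutting control absorbance by 50%, averaged over three experiments.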
In general terms: Formazan colour is commonly taken as a measure of viable cells.

The subject of data set [15] is Trypanosoma cruzi. The data set can be described thus: Antitrypanosomal activity against Trypanosoma cruzi CL Brener. In kind it is functional. The settings on record: read-out: ID50 (the source's name). In a few lines:
as §4

[16] abbreviates: Candida tropicalis, C 131 2000, 48 h, read-out: MIC.
[17] abbreviates: Cryptococcus neoformans, ATCC 32264, 48 h, read-out: MIC.
Setting [18] is: Cryptococcus neoformans, ATCC 32264, 48 h.

≈ marks a conversion by molar mass, not a printed value. Where “and” joins values, the source holds several entries; their conditions need not be identical. Identical values can stand only once.

On to `C=CCNC(=S)N/N=C/c1ccc2c(c1)[n+]([O-])c(C#N)c(N)[n+]2[O-]`, for which the MIC in [1], in data set [2] (setting [16]), in data set [3], in data set [4], in data set [5] and in data set [6] was above 250 µg/mL throughout. The MIC in [7], in data set [9], in data set [10] and in data set [11] (setting [17]) was above 250 µg/mL throughout. This compound also came in with an inhibition at 25 µM in [8] of 6%.
For the compound `C=CCNC(=S)N/N=C/c1ccc2c(c1)[n+]([O-])c(C(=O)Nc1ccccc1)c(C)[n+]2[O-]`, the MIC in [1] was above 250 µg/mL; in data set [2] (setting [16]) it was above 250 µg/mL; in data set [3] it was above 250 µg/mL; in data set [4], above 250 µg/mL; in data set [5], 250 µg/mL (≈ 573 µM); in [6], 250 µg/mL (≈ 573 µM). Further, the MIC in [7] was above 250 µg/mL; in [9], 250 µg/mL (≈ 573 µM); in data set [10], above 250 µg/mL; in [11] (setting [17]), 250 µg/mL (≈ 573 µM). For the same compound, the MFC in data set [5] was 250 µg/mL (≈ 573 µM); in [6], 250 µg/mL (≈ 573 µM); in data set [9], 250 µg/mL (≈ 573 µM); in data set [11] (setting [18]), above 250 µg/mL. This compound had an inhibition at 25 µM in data set [8] of 0%.
Turning to `C=CCNC(=S)N/N=C/c1ccc2c(c1)[n+]([O-])c(C)c(C)[n+]2[O-]`, the minimum inhibitory concentration (MIC) in data set [1], in [2] (setting [16]), in data set [3], in data set [4], in data set [5] and in data set [6] was above 250 µg/mL each time. The minimal inhibitory concentration (MIC) in data set [7], in data set [9], in data set [10] and in data set [11] (setting [17]) was above 250 µg/mL in each case. The compound also registered an inhibition at 25 µM in data set [8] of 21%.
As to `COc1nn(CCOCCN2CCN(C/C=C/c3ccccc3)CC2)c2ccc([N+](=O)[O-])cc12`, the MIC in data set [1] was above 250 µg/mL; in data set [2], 125 µg/mL (≈ 268 µM); in [2] (setting [16]) it was 125 µg/mL (≈ 268 µM); in [3] it was above 250 µg/mL; in [4], 125 µg/mL (≈ 268 µM); in [5], 62.5 µg/mL (≈ 134 µM). The MIC was 62.5 µg/mL (≈ 134 µM) in [6]; above 250 µg/mL in [7]; 62.5 µg/mL (≈ 134 µM) in data set [9]; 62.5 µg/mL (≈ 134 µM) in data set [10]; 62.5 µg/mL (≈ 134 µM) in [11] (setting [17]). Besides, the MFC in data set [4] worked out at 125 µg/mL (≈ 268 µM); in data set [5] it was 125 µg/mL (≈ 268 µM); in data set [6] it was 125 µg/mL (≈ 268 µM); in data set [9] it was 125 µg/mL (≈ 268 µM); in [10] it was 62.5 µg/mL (≈ 134 µM); in [11] (setting [18]) it was 62.5 µg/mL (≈ 134 µM). For the same compound, in data set [12], the selectivity ratio was below 26.3. The results for the IC50 in data set [13] and in [15] were 3.8 µM and 7.9 µM, respectively. Moreover, in [14], the CC50 at 48 h was below 100 µM.
As to `N#Cc1c2ccccc2[n+]([O-])n1C/C=C/c1ccccc1`, the MIC in data set [1] is above 250 µg/mL; in [2] (setting [16]), above 250 µg/mL; in [3], above 250 µg/mL; in [4], above 250 µg/mL; in data set [5], 62.5 µg/mL (≈ 227 µM); in data set [6], 62.5 µg/mL (≈ 227 µM). For the same compound, the minimal inhibitory concentration (MIC) in data set [7] was above 250 µg/mL; in data set [9] it was 62.5 µg/mL (≈ 227 µM); in data set [10], above 250 µg/mL; in data set [11] (setting [17]), above 250 µg/mL. The MFC in [5], in [6] and in data set [9] was 125 µg/mL (≈ 454 µM) throughout. In [8], the inhibition at 25 µM came to 28%.
With `O=[N+]([O-])c1ccc2c(c1)c(OCc1ccccc1)nn2CCCCCN1CCN(C/C=C/c2ccccc2)CC1`, the MIC was above 250 µg/mL in [1]; above 250 µg/mL in data set [2] (setting [16]); above 250 µg/mL in [3]; above 250 µg/mL in [4]; 62.5 µg/mL (≈ 116 µM) in data set [5]; 62.5 µg/mL (≈ 116 µM) in [6]. For the same compound, the minimum inhibitory concentration (MIC) is above 250 µg/mL in data set [7]; 62.5 µg/mL (≈ 116 µM) in data set [9]; above 250 µg/mL in data set [10]; 62.5 µg/mL and 31.2 µg/mL in data set [11]. The MFC in [5], in data set [6] and in [9] was 125 µg/mL (≈ 232 µM) each time. The selectivity ratio in [12] is below 9.4. Besides, the values for the IC50 in data set [13] and in [15] were 10.6 µM and 4.5 µM, respectively. Also, the CC50 at 48 h in [14] was below 100 µM.
For `CN(C/C=C/c1ccccc1)Cc1ccc2no[n+]([O-])c2c1`, in data set [12], the selectivity ratio is below 4.4. The IC50 in data set [13] was 22.6 µM; in data set [15] it was 16.9 µM. Also, the CC50 at 48 h in [14] was below 100 µM.
Turning to `C=CCNC(=S)N/N=C/c1ccc2no[n+]([O-])c2c1`, the minimal inhibitory concentration (MIC) in [1], in data set [2] (setting [16]), in data set [3], in data set [4], in data set [5] and in [6] was above 250 µg/mL each time. In addition, the MIC in [7], in [9], in [10] and in data set [11] (setting [17]) was above 250 µg/mL each time. In data set [8], this compound had an inhibition at 25 µM of 33%.
